Laboratory results taken from ChEMBL document CHEMBL5661979, “Pharmacological inhibition of BMK1 suppresses tumor growth through promyelocytic leukemia protein” (Cancer Cell, 2010).

Assays:
[1] = Inhibition of CDK5/PRKX/PRKY in human HeLa cells lysate pre incubated for 15 mins followed by ATP acyl phosphate probe addition and measured after 10 mins by LC-MS/MS analysis; type: subcellular
Method in brief: (§1)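 KiNativ profiling in HeLa lysate (5 mg/mL total protein). Lysate incubated 15 min with inhibitor at 50, 10, 2, 0.8 or 0 μM. ATP or ADP acylphosphate probe then added (5 μM final) and reacted 10 min. Reaction stopped with urea and analysed by targeted MS, using up to four fragment ions per kinase peptide-probe conjugate. % inhibition taken against untreated lysate. Run in duplicate.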

[2] = biological target: Mitogen-activated protein kinase 14 (Homo sapiens, UniProt Q16539); assay: Inhibition of P38a interaction site in human HeLa cells lysate pre incubated for 15 mins followed by ATP acyl phosphate probe addition and measured after 10 mins by LC-MS/MS analysis; type: subcellular
[3] = biological target: Interferon-induced, double-stranded RNA-activated protein kinase (Homo sapiens, UniProt P19525); assay: Inhibition of PKR in human HeLa cells lysate pre incubated for 15 mins followed by ATP acyl phosphate probe addition and measured after 10 mins by LC-MS/MS analysis; type: subcellular
[4] = biological target: T1, Phosphatidylinositol 3-kinase catalytic subunit type 3 (Homo sapiens, UniProt Q8NEB9); assay: Inhibition of PIK3C3 in human HeLa cells lysate pre incubated for 15 mins followed by ATP acyl phosphate probe addition and measured after 10 mins by LC-MS/MS analysis; type: subcellular
T1 sequence (Q8NEB9 whole entry): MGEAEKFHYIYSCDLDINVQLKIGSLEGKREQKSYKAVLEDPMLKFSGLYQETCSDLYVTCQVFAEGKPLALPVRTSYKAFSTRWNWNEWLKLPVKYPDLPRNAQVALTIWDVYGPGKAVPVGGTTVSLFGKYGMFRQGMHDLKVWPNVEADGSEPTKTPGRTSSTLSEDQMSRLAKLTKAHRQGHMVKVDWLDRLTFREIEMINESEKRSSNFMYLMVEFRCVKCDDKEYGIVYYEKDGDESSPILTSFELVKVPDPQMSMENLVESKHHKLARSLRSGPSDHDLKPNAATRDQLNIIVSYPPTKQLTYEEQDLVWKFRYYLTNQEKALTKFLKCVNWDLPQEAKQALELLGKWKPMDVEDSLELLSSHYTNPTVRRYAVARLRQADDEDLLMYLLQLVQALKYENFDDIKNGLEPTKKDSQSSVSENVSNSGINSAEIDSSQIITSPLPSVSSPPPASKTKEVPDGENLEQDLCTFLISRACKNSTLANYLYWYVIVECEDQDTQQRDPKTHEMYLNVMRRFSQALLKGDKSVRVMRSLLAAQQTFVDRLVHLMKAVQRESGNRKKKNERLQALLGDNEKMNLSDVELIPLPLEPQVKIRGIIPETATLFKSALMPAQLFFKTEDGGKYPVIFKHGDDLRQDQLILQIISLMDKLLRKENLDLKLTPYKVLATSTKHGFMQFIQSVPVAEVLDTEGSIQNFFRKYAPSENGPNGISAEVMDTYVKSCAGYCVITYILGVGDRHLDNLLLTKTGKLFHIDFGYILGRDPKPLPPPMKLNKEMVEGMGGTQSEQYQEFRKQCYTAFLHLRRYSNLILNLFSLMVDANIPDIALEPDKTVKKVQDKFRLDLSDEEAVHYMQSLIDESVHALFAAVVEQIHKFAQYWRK

[5] = Inhibition of PRKX/PRKY in human HeLa cells lysate pre incubated for 15 mins followed by ADP acyl phosphate probe addition and measured after 10 mins by LC-MS/MS analysis; type: subcellular
[6] = Inhibition of CK1g1/g2/g3 in human HeLa cells lysate at 50 uM pre incubated for 15 mins followed by ADP acyl phosphate probe addition and measured after 10 mins by LC-MS/MS analysis relative to control; settings: 25 min, condition cancer
[7] = Inhibition of MST4/YSK1 in human HeLa cells lysate at 10 uM pre incubated for 15 mins followed by ADP acyl phosphate probe addition and measured after 10 mins by LC-MS/MS analysis relative to control; settings: 25 min, condition cancer
[8] = biological target: Calcium/calmodulin-dependent protein kinase type II subunit delta (Homo sapiens, UniProt Q13557); assay: Inhibition of CamK2d in human HeLa cells lysate at 2 uM pre incubated for 15 mins followed by ADP acyl phosphate probe addition and measured after 10 mins by LC-MS/MS analysis relative to control; type: subcellular; settings: time 25.0 min
[9] = biological target: T2, Dual specificity mitogen-activated protein kinase kinase 7 (Homo sapiens) (UniProt O14733); assay: Inhibition of MAP2K7 in human HeLa cells lysate at 2 uM pre incubated for 15 mins followed by ADP acyl phosphate probe addition and measured after 10 mins by LC-MS/MS analysis relative to control; type: subcellular; settings: time 25.0 min
T2 sequence (whole entry): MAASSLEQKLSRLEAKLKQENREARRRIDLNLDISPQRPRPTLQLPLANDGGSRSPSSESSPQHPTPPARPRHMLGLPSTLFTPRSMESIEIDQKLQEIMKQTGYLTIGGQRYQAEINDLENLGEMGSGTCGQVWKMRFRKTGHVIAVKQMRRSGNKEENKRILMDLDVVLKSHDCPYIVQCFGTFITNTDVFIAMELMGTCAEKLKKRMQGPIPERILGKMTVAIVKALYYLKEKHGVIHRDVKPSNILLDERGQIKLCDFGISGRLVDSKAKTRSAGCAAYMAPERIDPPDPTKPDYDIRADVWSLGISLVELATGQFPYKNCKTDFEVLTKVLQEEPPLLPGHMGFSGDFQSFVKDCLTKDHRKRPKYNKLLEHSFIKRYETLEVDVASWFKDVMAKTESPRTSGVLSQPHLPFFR

[10] = biological target: T3, Interleukin-1 receptor-associated kinase 4 (Homo sapiens) (UniProt Q9NWZ3); assay: Inhibition of IRAK4 in human HeLa cells lysate at 2 uM pre incubated for 15 mins followed by ADP acyl phosphate probe addition and measured after 10 mins by LC-MS/MS analysis relative to control; type: subcellular; settings: time 25.0 min
T3 sequence (whole entry): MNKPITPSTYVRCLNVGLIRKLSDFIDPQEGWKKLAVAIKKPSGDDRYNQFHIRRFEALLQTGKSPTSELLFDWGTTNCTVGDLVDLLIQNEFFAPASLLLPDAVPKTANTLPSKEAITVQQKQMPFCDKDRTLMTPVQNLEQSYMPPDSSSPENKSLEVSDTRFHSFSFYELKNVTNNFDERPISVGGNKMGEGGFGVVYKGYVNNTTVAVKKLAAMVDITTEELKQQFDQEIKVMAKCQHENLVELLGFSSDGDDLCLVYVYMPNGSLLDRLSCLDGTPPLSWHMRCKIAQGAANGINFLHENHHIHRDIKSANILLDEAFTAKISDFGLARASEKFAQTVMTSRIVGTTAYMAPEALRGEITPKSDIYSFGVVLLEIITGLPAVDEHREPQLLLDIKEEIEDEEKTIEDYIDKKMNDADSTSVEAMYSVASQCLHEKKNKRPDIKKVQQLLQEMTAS

[11] = biological target: Cyclin-dependent kinase 9 (Homo sapiens, UniProt P50750); assay: Inhibition of CDK9 in human HeLa cells lysate at 2 uM pre incubated for 15 mins followed by ADP acyl phosphate probe addition and measured after 10 mins by LC-MS/MS analysis relative to control; type: subcellular; settings: time 25.0 min; method in brief: as §1
[12] = biological target: T4, Ribosomal protein S6 kinase alpha-1 (Homo sapiens, UniProt Q15418); assay: Inhibition of RSK1 domain 2 in human HeLa cells lysate at 50 uM pre incubated for 15 mins followed by ATP acyl phosphate probe addition and measured after 10 mins by LC-MS/MS analysis relative to control; type: subcellular; settings: time 25.0 min
T4 sequence (Q15418 whole entry, the tested form may be a part): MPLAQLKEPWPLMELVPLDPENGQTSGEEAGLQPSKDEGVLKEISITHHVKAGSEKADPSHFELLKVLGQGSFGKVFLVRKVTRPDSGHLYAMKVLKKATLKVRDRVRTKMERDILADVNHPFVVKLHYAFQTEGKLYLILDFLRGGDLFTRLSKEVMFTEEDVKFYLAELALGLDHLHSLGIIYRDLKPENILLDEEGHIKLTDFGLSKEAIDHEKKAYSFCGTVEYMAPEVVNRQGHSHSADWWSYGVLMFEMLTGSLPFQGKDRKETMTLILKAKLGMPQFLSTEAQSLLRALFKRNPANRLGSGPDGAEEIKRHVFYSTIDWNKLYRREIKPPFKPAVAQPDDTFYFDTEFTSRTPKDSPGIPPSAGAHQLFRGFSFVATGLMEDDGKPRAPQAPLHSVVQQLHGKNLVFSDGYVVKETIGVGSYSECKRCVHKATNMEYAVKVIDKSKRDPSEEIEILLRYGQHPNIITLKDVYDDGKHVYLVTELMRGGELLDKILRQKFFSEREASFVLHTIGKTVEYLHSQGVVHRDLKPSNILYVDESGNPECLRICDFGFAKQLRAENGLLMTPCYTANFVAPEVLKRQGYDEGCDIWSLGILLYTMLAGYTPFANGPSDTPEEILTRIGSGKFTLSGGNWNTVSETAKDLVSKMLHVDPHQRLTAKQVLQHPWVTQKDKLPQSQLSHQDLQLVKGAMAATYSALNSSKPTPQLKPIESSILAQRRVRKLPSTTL

[13] = biological target: T5, Serine/threonine-protein kinase 3/4 (Homo sapiens) (UniProt Q13043+Q13188); assay: Inhibition of MST1/2 in human HeLa cells lysate at 50 uM pre incubated for 15 mins followed by ATP acyl phosphate probe addition and measured after 10 mins by LC-MS/MS analysis relative to control; type: subcellular; settings: time 25.0 min
T5 sequence (Q13043 whole entry, looked up): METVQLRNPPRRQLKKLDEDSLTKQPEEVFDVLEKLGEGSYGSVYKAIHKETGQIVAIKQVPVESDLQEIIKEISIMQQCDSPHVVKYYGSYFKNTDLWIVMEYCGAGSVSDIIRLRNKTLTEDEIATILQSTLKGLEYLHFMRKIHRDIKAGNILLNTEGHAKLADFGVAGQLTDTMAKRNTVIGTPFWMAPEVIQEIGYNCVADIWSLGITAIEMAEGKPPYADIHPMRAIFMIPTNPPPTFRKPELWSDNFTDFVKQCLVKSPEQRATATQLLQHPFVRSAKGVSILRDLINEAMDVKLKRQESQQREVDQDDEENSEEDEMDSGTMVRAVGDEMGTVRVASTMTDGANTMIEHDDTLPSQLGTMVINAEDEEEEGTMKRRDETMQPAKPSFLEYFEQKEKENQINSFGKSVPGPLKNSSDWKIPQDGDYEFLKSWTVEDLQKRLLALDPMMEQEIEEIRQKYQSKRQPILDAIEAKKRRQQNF
T5 sequence (Q13188 whole entry, looked up): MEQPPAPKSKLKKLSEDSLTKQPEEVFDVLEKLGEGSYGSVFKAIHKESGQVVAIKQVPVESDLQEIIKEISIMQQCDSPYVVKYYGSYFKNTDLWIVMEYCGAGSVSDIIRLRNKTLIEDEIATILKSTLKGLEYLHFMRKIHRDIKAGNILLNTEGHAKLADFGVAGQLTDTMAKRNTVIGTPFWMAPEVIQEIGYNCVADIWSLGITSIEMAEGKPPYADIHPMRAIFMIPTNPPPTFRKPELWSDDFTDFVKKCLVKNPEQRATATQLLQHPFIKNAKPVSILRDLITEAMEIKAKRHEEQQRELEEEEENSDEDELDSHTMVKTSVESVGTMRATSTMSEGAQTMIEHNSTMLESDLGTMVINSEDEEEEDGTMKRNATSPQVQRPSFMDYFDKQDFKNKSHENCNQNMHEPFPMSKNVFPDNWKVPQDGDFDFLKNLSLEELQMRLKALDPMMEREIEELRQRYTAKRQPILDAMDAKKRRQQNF

[14] = biological target: RPS6KA1/RPS6KA2/RPS6KA3 (Homo sapiens, UniProt P51812+Q15349+Q15418); assay: Inhibition of RSK1/2/3 in human HeLa cells lysate at 10 uM pre incubated for 15 mins followed by ATP acyl phosphate probe addition and measured after 10 mins by LC-MS/MS analysis relative to control; type: subcellular; settings: time 25.0 min
Chain of RPS6KA1/RPS6KA2/RPS6KA3 (P51812 whole entry, looked up, the tested form may be a part): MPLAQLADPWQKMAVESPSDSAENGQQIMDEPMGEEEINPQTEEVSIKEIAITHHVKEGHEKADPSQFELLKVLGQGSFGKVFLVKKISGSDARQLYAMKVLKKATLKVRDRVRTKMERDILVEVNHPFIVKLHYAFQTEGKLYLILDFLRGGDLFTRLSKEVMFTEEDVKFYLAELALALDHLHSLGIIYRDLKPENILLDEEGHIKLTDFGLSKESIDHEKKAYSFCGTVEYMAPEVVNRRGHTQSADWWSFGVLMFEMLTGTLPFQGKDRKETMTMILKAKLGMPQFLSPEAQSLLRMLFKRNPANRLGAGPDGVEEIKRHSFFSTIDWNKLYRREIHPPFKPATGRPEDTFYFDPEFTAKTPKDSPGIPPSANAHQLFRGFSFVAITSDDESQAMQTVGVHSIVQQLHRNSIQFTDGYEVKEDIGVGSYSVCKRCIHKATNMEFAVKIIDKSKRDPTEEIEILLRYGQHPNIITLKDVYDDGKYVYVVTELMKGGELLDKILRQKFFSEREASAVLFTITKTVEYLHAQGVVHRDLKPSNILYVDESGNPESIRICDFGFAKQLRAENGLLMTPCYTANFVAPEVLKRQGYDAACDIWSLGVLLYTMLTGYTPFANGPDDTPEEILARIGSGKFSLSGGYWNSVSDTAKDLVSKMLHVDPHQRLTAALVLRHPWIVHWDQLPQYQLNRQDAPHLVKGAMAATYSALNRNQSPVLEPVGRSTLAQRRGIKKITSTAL
Chain of RPS6KA1/RPS6KA2/RPS6KA3 (Q15349 whole entry, looked up, the tested form may be a part): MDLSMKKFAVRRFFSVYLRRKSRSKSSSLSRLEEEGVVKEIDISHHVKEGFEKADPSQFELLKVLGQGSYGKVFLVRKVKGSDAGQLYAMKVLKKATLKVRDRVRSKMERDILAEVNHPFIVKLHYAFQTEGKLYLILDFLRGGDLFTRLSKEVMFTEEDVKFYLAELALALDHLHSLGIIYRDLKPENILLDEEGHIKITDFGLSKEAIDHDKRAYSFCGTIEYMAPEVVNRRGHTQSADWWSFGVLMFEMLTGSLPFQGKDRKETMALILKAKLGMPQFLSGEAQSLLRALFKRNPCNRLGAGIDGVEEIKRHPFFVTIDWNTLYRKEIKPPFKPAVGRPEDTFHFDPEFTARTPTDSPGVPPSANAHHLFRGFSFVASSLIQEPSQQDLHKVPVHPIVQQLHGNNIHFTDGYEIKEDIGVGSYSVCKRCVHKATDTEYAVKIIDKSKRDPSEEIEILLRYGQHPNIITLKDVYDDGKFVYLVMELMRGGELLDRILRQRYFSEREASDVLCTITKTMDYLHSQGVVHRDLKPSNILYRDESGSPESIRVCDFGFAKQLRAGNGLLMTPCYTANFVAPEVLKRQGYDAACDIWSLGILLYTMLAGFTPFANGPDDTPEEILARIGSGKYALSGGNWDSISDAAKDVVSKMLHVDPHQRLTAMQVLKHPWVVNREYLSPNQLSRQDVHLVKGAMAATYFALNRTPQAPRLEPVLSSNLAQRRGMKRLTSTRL
Chain of RPS6KA1/RPS6KA2/RPS6KA3 (Q15418 whole entry, looked up, the tested form may be a part): as the sequence (Q15418 whole entry, the tested form may be a part) above

[15] = biological target: T4, Ribosomal protein S6 kinase alpha-1; assay: Inhibition of RSK1 domain 2 in human HeLa cells lysate at 2 uM pre incubated for 15 mins followed by ATP acyl phosphate probe addition and measured after 10 mins by LC-MS/MS analysis relative to control; type: subcellular; settings: time 25.0 min
[16] = biological target: T1, Phosphatidylinositol 3-kinase catalytic subunit type 3; assay: Inhibition of PIK3C3 in human HeLa cells lysate at 2 uM pre incubated for 15 mins followed by ATP acyl phosphate probe addition and measured after 10 mins by LC-MS/MS analysis relative to control; type: subcellular; settings: time 25.0 min
[17] = biological target: T5, Serine/threonine-protein kinase 3/4 (Homo sapiens); assay: Inhibition of MST1/2 in human HeLa cells lysate at 2 uM pre incubated for 15 mins followed by ATP acyl phosphate probe addition and measured after 10 mins by LC-MS/MS analysis relative to control; type: subcellular; settings: time 25.0 min
[18] = biological target: Non-receptor tyrosine-protein kinase TNK1 (Homo sapiens, UniProt Q13470); assay: Binding affinity to TNK1 (unknown origin) assessed as dissociation constant by ATP-competition binding assay
Chain of Non-receptor tyrosine-protein kinase TNK1 (Q13470 whole entry): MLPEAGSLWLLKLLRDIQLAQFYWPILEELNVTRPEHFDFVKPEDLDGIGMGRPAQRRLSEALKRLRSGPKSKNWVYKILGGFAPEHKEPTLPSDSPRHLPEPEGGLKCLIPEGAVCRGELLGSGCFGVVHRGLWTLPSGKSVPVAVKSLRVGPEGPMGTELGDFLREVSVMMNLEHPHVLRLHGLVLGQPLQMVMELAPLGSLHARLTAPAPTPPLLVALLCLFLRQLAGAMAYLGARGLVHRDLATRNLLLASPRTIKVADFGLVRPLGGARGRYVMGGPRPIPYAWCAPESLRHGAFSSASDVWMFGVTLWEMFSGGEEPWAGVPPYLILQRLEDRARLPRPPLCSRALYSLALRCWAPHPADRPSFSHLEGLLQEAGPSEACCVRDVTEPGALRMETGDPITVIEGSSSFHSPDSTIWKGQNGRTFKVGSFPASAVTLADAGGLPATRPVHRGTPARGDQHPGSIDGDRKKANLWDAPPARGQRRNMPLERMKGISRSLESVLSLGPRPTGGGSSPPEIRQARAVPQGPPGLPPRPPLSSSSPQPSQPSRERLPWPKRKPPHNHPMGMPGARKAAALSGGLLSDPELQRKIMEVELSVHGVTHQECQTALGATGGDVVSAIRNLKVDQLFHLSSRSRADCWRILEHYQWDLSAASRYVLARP

[19] = Toxicity in C57Bl/6 mouse assessed as distress effect at 50 mg/kg, ip for 14 days; type: organism-based; settings: in vivo, 336 h, time 14 day

CCOc1cc(N2CCC(O)CC2)ccc1Nc1ncc2c(n1)N(C)c1ccccc1C(=O)N2C
IC50 [1]: > 50 µM | IC50 [2]: > 50 µM | IC50 [3]: > 50 µM | IC50 [4]: > 50 µM | IC50 [5]: > 50 µM | inhibition at 50 µM [6]: -80.5% | inhibition at 10 µM [7]: 7.9% | inhibition [8]: -6.5% | inhibition [9]: 17.9% | inhibition [10]: 12.7% | inhibition [11]: 0.8% | inhibition [12]: 73.1% | inhibition [13]: 11.3% | inhibition [14]: -7.4% | inhibition [15]: 13.6% | inhibition [16]: -0.4% | inhibition [17]: -9% | Kd [18]: 0.89 µM | Activity [19]: Non-Toxic
